{"source": "ChEMBL document CHEMBL3085690", "about": "“Naturally occurring antimicrobial peptide OH-CATH30 selectively regulates the innate immune response to protect against sepsis” (J Med Chem, 2013)", "key": {"[1]": {"test_system": "Mus musculus", "experiment": "Stimulation of innate immune response in Kunming mouse assessed as increase of CCL2 level in peritoneal lavage at 10 mg/kg, ip after 5 hrs", "type": "functional, organism-based", "set-up": "dose 10 mg/kg", "method_in_brief": "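Female Kunming mice (18−22 g) received a single ip injection of peptide at 10 mg/kg in sterile saline. Peritoneal lavage was collected in 2 mL of cold sterile saline 5 h later, and cytokines and chemokines were measured by ELISA. Data are mean ± SD from four mice, compared by unpaired t test.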"}, "[2]": {"test_system": "Mus musculus", "experiment": "Stimulation of innate immune response in neutropenic Kunming mouse infected with Pseudomonas aeruginosa ATCC 27853 assessed as increase of resident monocytes/macrophagess in peritoneal lavage at 10 mg/kg, ip", "type": "functional, organism-based", "set-up": "dose 10 mg/kg", "method_in_brief": "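Mice were made neutropenic with ip cyclophosphamide, 150 mg/kg on day 0 and 100 mg/kg on day 3. They were then injected ip with peptide at 10 mg/kg. Peritoneal cells were collected up to 24 h afterwards and typed by flow cytometry after GR1/F4/80 staining.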"}, "[3]": {"experiment": "Induction of IL-1beta mRNA up-regulation in mouse BMDM at 20 ug/ml after 3 hrs by qRT-PCR analysis relative to control", "type": "functional", "method_in_brief": "(§1)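 Murine BMDMs stimulated with peptide, then target mRNA quantified by qRT-PCR. Expression normalized to GAPDH, with untreated cells set to 1.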"}, "[4]": {"test_system": "BMDM", "experiment": "Induction of CCL7 mRNA up-regulation in mouse BMDM at 20 ug/ml after 3 hrs by qRT-PCR analysis", "type": "functional", "method_in_brief": "as §1"}, "[5]": {"test_system": "Mus musculus", "experiment": "Stimulation of innate immune response in Kunming mouse assessed as increase of neutrophils in peritoneal lavage at 10 mg/kg, ip after 5 hrs", "type": "functional, organism-based", "set-up": "dose 10 mg/kg", "method_in_brief": "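Female Kunming mice were given peptide ip at 10 mg/kg. At 5 h, peritoneal cells were recovered by lavage with 2 mL PBS and counted. Cells were stained with anti-F4/80-PE and GR1-FITC for 30 min at room temperature and typed by flow cytometry: neutrophils GR1+/F4/80−, resident monocytes/macrophages GR1−/F4/80+, inflammatory monocytes GR1+/F4/80+. Data are mean ± SD from three mice, unpaired t test.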"}, "[6]": {"test_system": "BMDM", "experiment": "Increase of IL-1beta protein level in mouse BMDM at 20 ug/ml after 18 hrs by ELISA", "type": "functional", "method_in_brief": "(§2)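 Bone marrow-derived macrophages (RPMI 1640, 10% FCS, 20% L929-conditioned medium) stimulated with peptide for 18 h. Cytokines and chemokines in culture supernatant quantified by sandwich ELISA. Mean ± SD from three independent experiments, unpaired t test.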"}, "[7]": {"test_system": "BMDM", "experiment": "Induction of CXCL11 mRNA up-regulation in mouse BMDM at 20 ug/ml after 3 hrs by qRT-PCR analysis", "type": "functional", "method_in_brief": "as §1"}, "[8]": {"experiment": "Increase of CXCL2 protein level in mouse BMDM at 10 ug/ml after 18 hrs by ELISA", "type": "functional", "method_in_brief": "as §2"}, "[9]": {"test_system": "Mus musculus", "experiment": "Stimulation of innate immune response in Kunming mouse assessed as protection against drug-resistant Escherichia coli-induced mortality by measuring survival rate at 10 mg/kg, ip administered 5 hrs before bacterial infection measured up to 7 days", "type": "functional", "settings": "route intraperitoneal", "method_in_brief": "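Female Kunming mice (18−22 g) were dosed ip in sterile saline at 10 mg/kg, 5 h before ip challenge with clinical drug-resistant isolates: E. coli (n = 12), P. aeruginosa (n = 10) or S. aureus (n = 15). Survival was recorded for up to 7 days, with checks every 6 h and euthanasia by CO2 at the humane end point.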"}, "[10]": {"test_system": "RAW264.7", "experiment": "Induction of H2O2 production in mouse RAW264.7 cells", "type": "functional, cell-based"}, "[11]": {"organism": "Mus musculus", "experiment": "Activation of JNK in mouse BMDM assessed as phosphorylation at 10 ug/ml by Western blotting", "method_in_brief": "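BMDMs cultured in RPMI 1640 with 10% FCS and 20% L929-conditioned medium. Lysates separated by 10% SDS-PAGE, blotted to PVDF and blocked in 5% BSA. Probed for phospho-JNK/JNK or phospho-p38/p38, then HRP goat anti-rabbit IgG, chemiluminescence read-out.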"}, "[12]": {"test_system": "BMDM", "experiment": "Increase of CXCL2 protein level in mouse BMDM at 20 ug/ml after 18 hrs by ELISA", "type": "functional", "method_in_brief": "as §2"}, "[13]": {"test_system": "Mus musculus", "experiment": "Stimulation of innate immune response in Kunming mouse infected with Pseudomonas aeruginosa ATCC 27853 assessed as effect on CXCL2 production in peritoneal lavage at 10 mg/kg, ip after 3 hrs by ELISA", "type": "functional, organism-based", "set-up": "dose 10 mg/kg", "method_in_brief": "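Mice were pretreated ip with peptide at 10 mg/kg 5 h before ip challenge with P. aeruginosa 27853 at 8 × 10^7 CFU/mouse. CCL2 and CXCL2 were measured in peritoneal lavage collected 3 h after inoculation. TNF-α and IL-6 were measured in serum collected 5 h after inoculation. All were read by ELISA; data are mean ± SD from four mice, unpaired t test.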"}, "[14]": {"test_system": "Mus musculus", "experiment": "Stimulation of innate immune response in Kunming mouse assessed as protection against CLP-induced mortality by measuring survival rate at 10 mg/kg, ip administered 2 hrs before bacterial infection measured up to 7 days", "type": "functional", "settings": "route intraperitoneal"}, "[15]": {"test_system": "Mus musculus", "experiment": "Stimulation of innate immune response in Kunming mouse assessed as protection against bacteria-induced mortality by measuring survival rate at 10 mg/kg, ip measured up to 7 days", "type": "functional, organism-based", "set-up": "dose 10 mg/kg"}, "[16]": {"experiment": "Increase of CXCL2 production in mouse BMDM after 6 hrs by ELISA in presence of JNK inhibitor SP600125", "type": "functional"}, "[17]": {"test_system": "BMDM", "experiment": "Increase of CXCL2 production in mouse BMDM after 6 hrs by ELISA in presence of CD14 Ab", "type": "functional"}}, "note": "Activity calls are given as the source filed them. The calls are words filed in the database; no cut-off is given here. Peptide text beside a SMILES is read from it.", "data": [{"smiles": "CC[C@H](C)[C@H](NC(=O)[C@@H](NC(=O)[C@H](CCCNC(=N)N)NC(=O)[C@@H]1CCCN1C(=O)[C@H](CCCCN)NC(=O)[C@H](CCCCN)NC(=O)[C@H](Cc1ccccc1)NC(=O)[C@H](Cc1ccccc1)NC(=O)[C@H](CCCCN)NC(=O)[C@H](CCCCN)NC(=O)[C@H](C)NC(=O)[C@H](CCCNC(=N)N)NC(=O)[C@H](CCCCN)NC(=O)[C@H](CCCCN)NC(=O)[C@@H](NC(=O)[C@H](CO)NC(=O)[C@H](CC(N)=O)NC(=O)[C@H](CCCCN)NC(=O)[C@H](CC(C)C)NC(=O)[C@H](CCCCN)NC(=O)[C@H](CCCCN)NC(=O)[C@H](Cc1ccccc1)NC(=O)[C@H](Cc1ccccc1)NC(=O)[C@@H](N)CCCCN)C(C)C)C(C)C)C(=O)NCC(=O)N[C@H](C(=O)N[C@@H](CO)C(=O)N[C@H](C(=O)N1CCC[C@H]1C(=O)N[C@@H](Cc1ccccc1)C(=O)O)[C@@H](C)CC)C(C)C", "note": "(H-KFFKKLKNSVKKRAKKFFKKPRVIGVSIPF-OH)", "values": [{"measurement": "Activity", "setting": "[1]", "result": "Active"}, {"measurement": "Activity", "setting": "[2]", "result": "Active"}, {"measurement": "fold change (FC)", "setting": "[3]", "result": 2.5}, {"measurement": "Activity", "setting": "[4]", "result": "Active"}, {"measurement": "Activity", "setting": "[5]", "result": "Active"}, {"measurement": "Activity", "setting": "[6]", "result": "inactive"}, {"measurement": "Activity", "setting": "[7]", "result": "Active"}, {"measurement": "Activity", "setting": "[8]", "result": 1450, "unit": "pg/mL"}, {"measurement": "survival at 10 mg/kg", "setting": "[9]", "result": 92.5, "unit": "%"}, {"measurement": "Activity", "setting": "[10]", "result": "inactive"}, {"measurement": "Activity", "setting": "[11]", "result": "Active"}, {"measurement": "Activity", "setting": "[12]", "result": "Active"}, {"measurement": "Activity", "setting": "[13]", "result": "Active"}, {"measurement": "survival at 10 mg/kg", "setting": "[14]", "result": 40, "unit": "%"}, {"measurement": "Activity", "setting": "[15]", "result": "inactive"}, {"measurement": "Activity", "setting": "[16]", "result": 952, "unit": "pg/mL"}, {"measurement": "Activity", "setting": "[17]", "result": "Active"}]}]}
